Tests used:
[1] = system: L1210; experiment: Antitumor activity in the mice with intraperitoneal implanted L1210 lymphoid leukemia at the dose 50 mg/kg/day x 5 was determined and number of animals survived on 30 th day were reported; 0/8; format: functional, Mus musculus
Procedure, shortened: (§1)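 Female C3D2F1/J mice (C3H/HeJ × DBA/2J), groups of six to eight, average weight 25 g. Each mouse got 1 × 10^6 L1210 ascites cells ip, taken from DBA/2Ha donor mice bearing 3-5 day tumors. Compound was dissolved in 0.154 N NaOH and neutralized with 0.154 N HCl (final 0.9% NaCl). Dosed ip daily ×5, starting 24 h after implant. Recorded body weight change on day 8, survival range, median survival and 30-day survivors. ILS = (T/C − 1) × 100.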

[2] = system: L1210; experiment: Antitumor activity in the mice with intraperitoneal implanted L1210 lymphoid leukemia at the dose 50 mg/kg/day x 5 was determined as percentage increase in the life span as compared with control tumor bearers; format: functional; details: Mus musculus, L1210, ip
Procedure, shortened: (§2)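 C3D2F1/J female mice (C3H/HeJ female × DBA/2J male), groups of six to eight, average weight 25 g. Inoculated ip with 1 × 10^6 L1210 ascites cells taken from DBA/2Ha donor mice bearing 3-5 day old tumors. Compounds were dissolved in 0.154 N NaOH, neutralized with 0.154 N HCl (final 0.9% NaCl), and given ip daily for 5 days from 24 h post-implant. Median survival T/C; ILS = (T/C − 1) × 100; 30-day survivors counted.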

[3] = system: L1210; experiment: Antitumor activity in mice with intraperitoneal implanted L1210 lymphoid leukemia at the dose 50 mg/kg/day x 5 was determined as weight change (g/mouse) on 8th day; format: functional
Procedure, shortened: (§3)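 C3D2F1/J female mice (C3H/HeJ × DBA/2J), groups of six to eight, average 25 g, inoculated ip with 1 × 10^6 L1210 ascites cells taken from DBA/2Ha donor mice carrying 3-5 day tumors. Compound dissolved in 0.154 N NaOH, then neutralized with 0.154 N HCl to give 0.9% NaCl. Given ip daily for 5 consecutive days starting 24 h after implantation. Body weight change per mouse recorded on day 8.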

[4] = system: L1210; experiment: Antitumor activity in the mice with intraperitoneal implanted L1210 lymphoid leukemia at the dose 25 mg/kg/day x 5 was determined as percentage increase in the life span as compared with control tumor bearers; format: functional; details: Mus musculus, L1210, ip; procedure, shortened: as §1
[5] = system: L1210; experiment: Antitumor activity in the mice with intraperitoneal implanted L1210 lymphoid leukemia at the dose of 75 mg/kg/day x 5 was determined as mean survival of treated group compared to untreated; 18/9.5; format: functional, Mus musculus
[6] = system: L1210; experiment: Antitumor activity in the mice with intraperitoneal implanted L1210 lymphoid leukemia at the dose 25 mg/kg/day x 5 was determined as Survival time in days; Range is 13- >45 days; format: functional, Mus musculus; procedure, shortened: as §1
[7] = system: L1210; experiment: Antitumor activity in the mice with intraperitoneal implanted L1210 lymphoid leukemia at the dose 75 mg/kg/day x 5 was determined as percentage increase in the life span as compared with control tumor bearers; format: functional; details: Mus musculus, L1210, ip; procedure, shortened: as §2
[8] = system: L1210; experiment: Antitumor activity in mice with intraperitoneal implanted L1210 lymphoid leukemia at the dose 75 mg/kg/day x 5 was determined as weight change (g/mouse) on 8th day; format: functional; procedure, shortened: as §3
[9] = system: L1210; experiment: Antitumor activity in the mice with intraperitoneal implanted L1210 lymphoid leukemia at the dose 25 mg/kg/day x 5 was determined and number of animals survived on 30 th day were reported; 1/8; format: functional, Mus musculus; procedure, shortened: as §1
[10] = system: L1210; experiment: Antitumor activity in mice with intraperitoneal implanted L1210 lymphoid leukemia at the dose 25 mg/kg/day x 5 was determined as weight change (g/mouse) on 8th day; format: functional; procedure, shortened: as §3
[11] = system: L1210; experiment: Antitumor activity in the mice with intraperitoneal implanted L1210 lymphoid leukemia at the dose of 50 mg/kg/day x 5 was determined as mean survival of treated group compared to untreated; 20.5/8; format: functional, Mus musculus
[12] = system: L1210; experiment: Antitumor activity in the mice with intraperitoneal implanted L1210 lymphoid leukemia at the dose 75 mg/kg/day x 5 was determined and number of animals survived on 30 th day were reported; 1/8; format: functional, Mus musculus; procedure, shortened: as §2
[13] = system: L1210; experiment: Antitumor activity in the mice with intraperitoneal implanted L1210 lymphoid leukemia at the dose of 25 mg/kg/day x 5 was determined as mean survival of treated group compared to untreated; 17.5/9.5; format: functional, Mus musculus; procedure, shortened: as §2
[14] = system: L1210; experiment: Antitumor activity in the mice with intraperitoneal implanted L1210 lymphoid leukemia at the dose 50 mg/kg/day x 5 was determined as Survival time in days; Range is 14-24 days; format: functional, Mus musculus; procedure, shortened: as §1
[15] = system: L1210; experiment: In Vitro evaluation for the antiproliferative activity by observing the growth inhibition of L1210 lymphoid leukemia cells in culture at 72 hour; format: functional, Mus musculus
Procedure, shortened: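 Growth of L1210 lymphoid leukemia cells in culture measured by Trypan blue exclusion of viable cells after 72 h of drug exposure. ED50 is the concentration giving 50% growth inhibition. In some runs the compound was first preincubated in medium at 37 °C for 24 or 48 h before the assay.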

[16] = system: L1210; experiment: Antitumor activity in the mice with intraperitoneal implanted L1210 lymphoid leukemia at the dose 75 mg/kg/day x 5 was determined as Survival time in days; Range is 15-37 days; format: functional, Mus musculus; procedure, shortened: as §2

C[C@H]1C[C@@H]2[C@H]([C@@H](O)C[C@@]3(C)[C@H]2CC[C@]3(O)C(=O)COP(=O)(O)OC[C@H]2O[C@@H](n3ccc(N)nc3=O)[C@@H](O)[C@@H]2O)[C@@]2(C)C=CC(=O)C=C12
Survivors [1]: 0 | ILS at 50 mg/kg/day [2]: 156% | Weight change [3]: -1.08 g mouse-1 | ILS at 25 mg/kg/day [4]: 84% | T/C [5]: 18 | Survival time [6]: 13 days | ILS at 75 mg/kg/day [7]: 90% | Weight change [8]: -1.07 g mouse-1 | Survivors [9]: 1 | Weight change [10]: 2 g mouse-1 | T/C [11]: 20.5 | Survivors [12]: 1 | T/C [13]: 17.5 | Survival time [14]: 14 days | ED 50 [15]: 450 nM | Survival time [16]: 15 days

Source: ChEMBL document CHEMBL1121364, “Nucleoside conjugates as potential antitumor agents. 3. Synthesis and antitumor activity of 1-(beta-D-arabinofuranosyl)cytosine conjugates of corticosteroids” (1980)
